Activity calls are given as the source filed them. The calls are words filed in the database; no cut-off is given here.
Tests used:
C2C12 = assay: Inhibition of rotenone-induced blockade of mitochondrial complex 1 in mouse C2C12 cells assessed as increase of oxygen consumption at 10 uM after 2 hrs by fluorescence assay in presence of FCCP; format: cell-based
Outline: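 C2C12 cells grown in DMEM with 10% FBS and 2 mM glutamine were trypsinized, resuspended in phenol red-free medium and pretreated with 25 nM rotenone. They were plated at 200,000 cells/well on an oxygen biosensor plate and given 10 μM compound with 5 μM FCCP. Fluorescence (ex 485/em 620 nm) was followed for 2 h. Rate is M/T, slope at 50% maximum over time to 50% maximum, in triplicate.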

CCRF-CEM [1] = assay: Cytoprotective activity against diethyl maleate-induced cell death in human CEM cells assessed as cell viability at 2.5 uM treated 18 hrs before diethyl maleate challenge measured after 4 hrs by trypan blue assay; format: functional; settings: read-out: Activity
Outline: (§1)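 CEM leukemia cells grown in RPMI 1640 with 10% FBS and 1% penicillin-streptomycin; 5 × 10⁵ cells/well pretreated with compound for 18 h, then exposed to 5 mM diethyl maleate at 37 °C, 5% CO2 for 4 h. Viability by 0.4% trypan blue exclusion, as percent of control cells given neither DEM nor compound; mean ± SD, n=3.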

CCRF-CEM [2] = assay: Cytoprotective activity against diethyl maleate-induced cell death in human CEM cells assessed as cell viability at 0.5 uM treated 18 hrs before diethyl maleate challenge measured after 4 hrs by trypan blue assay; format: functional; settings: read-out: Activity; outline: as §1
CCRF-CEM [3] = assay: Cytoprotective activity against diethyl maleate-induced cell death in human CEM cells assessed as cell viability at 0.1 uM treated 18 hrs before diethyl maleate challenge measured after 4 hrs by trypan blue assay; format: functional; settings: read-out: Activity; outline: as §1

Structure (SMILES)	Rescue of oxygen consumption (active/not active) (C2C12)	viability at 2.5 µM (CCRF-CEM [1])	viability at 0.5 µM (CCRF-CEM [2])	viability at 0.1 µM (CCRF-CEM [3])
COC1=C(OC)C(=O)C(CCC[P+](c2ccccc2)(c2ccccc2)c2ccccc2)=C(C)C1=O	Active			
CC1=C(C)C(=O)C(CCCCCCCCCCO)=C(C)C1=O		96.3%	77.3%	34.8%
COC1=C(C)C(=O)C(C)=C(CCCCCCCCCCO)C1=O		77.1%	21.2%	8.27%
COC1=C(OC)C(=O)C(CCCCCCCCCCO)=C(C)C1=O [IDEBENONE]		86.2%	35.8%	24.6%
COC1=C(OC)C(=O)C(CCCCCCCCCCCCCCC[P+](c2ccccc2)(c2ccccc2)c2ccccc2)=C(C)C1=O	inactive			
COC1=C(OC)C(=O)C(CCCCC[P+](c2ccccc2)(c2ccccc2)c2ccccc2)=C(C)C1=O	inactive			
COC1=C(C)C(=O)C(CCCCCCCCCCO)=C(C)C1=O		82.3%	74.7%	22.9%
COC1=C(OC)C(=O)C(CCCCCCCCCC[P+](c2ccccc2)(c2ccccc2)c2ccccc2)=C(C)C1=O	inactive			

From ChEMBL document CHEMBL1221324, “Synthesis and characterization of mitoQ and idebenone analogues as mediators of oxygen consumption in mitochondria” (2010)
